System: not listed separately
Test: Reactive carbonyl species trapping activity of compound assessed as MGO adduct formation at 10 mM preincubated for 24 hrs with MGO measured after 24 hrs by LCMS analysis
Format: physicochemical
Details: 10000 µM

Activity | Compound
98% | Cl.Cl.NCC(N)CCC(=O)N1CCN(C(=O)CCn2cccc(O)c2=O)CC1 (stereo not drawn)
100% | Cc1c(O)c(=O)ccn1CCCNC(=O)CCC(N)CN.Cl.Cl (stereo not drawn)

System: not listed separately
Test: Reactive carbonyl species trapping activity of compound assessed as MGO adduct formation at 10 mM preincubated for 24 hrs with MGO measured after 15 mins by LCMS analysis
Format: physicochemical
Details: 0.25 h, 10000 µM

Activity | Compound
97% | Cl.Cl.NCC(N)CCC(=O)N1CCN(C(=O)CCn2cccc(O)c2=O)CC1 (stereo not drawn)
95% | Cc1c(O)c(=O)ccn1CCCNC(=O)CCC(N)CN.Cl.Cl (stereo not drawn)

System: not listed separately
Test: Reactive carbonyl species trapping activity of compound assessed as MDA adduct formation at 10 mM preincubated for 24 hrs with MDA measured after 1 hr by LCMS analysis
Format: physicochemical
Details: 10000 µM

Activity | Compound
81% | Cl.Cl.NCC(N)CCC(=O)N1CCN(C(=O)CCn2cccc(O)c2=O)CC1 (stereo not drawn)
92% | Cc1c(O)c(=O)ccn1CCCNC(=O)CCC(N)CN.Cl.Cl (stereo not drawn)

System: not listed separately
Test: Antioxidant activity assessed as inhibition of AAPH-induced peroxyl radical generation measured as trolox equivalent at 10 uM preincubated for 30 mins followed by AAPH addition measured evey 60 secs for 60 cycles by ORAC-FL assay
Format: functional
Details: in the assay text read “90 secs” for “60 secs”
How it was run: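 Fluorescein (12 nM) preincubated with compound (1-20 µM) or Trolox standard (1-50 µM) in D-PBS, at least 30 min at 37 °C. Reaction started with AAPH (30 mM). Fluorescence (ex 485/em 520 nm) read every 90 s for 60 cycles. Net AUC is converted to Trolox equivalents via the Trolox calibration line. Values are reported at 10 µM, from at least three independent experiments in triplicate.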

Compound | Activity (umolequiv/umol)
Cl.Cl.NCC(N)CCC(=O)N1CCN(C(=O)CCn2cccc(O)c2=O)CC1 (stereo not drawn) | 0.99
Cc1c(O)c(=O)ccn1CCCNC(=O)CCC(N)CN.Cl.Cl (stereo not drawn) | 1.01

System: not listed separately
Test: Metal chelating activity of compound assessed as compound-Cu2+ complex formation at 200 uM after 10 mins in presence of CuSO4.5H2O by complexometric indicator murexide based UV-Vis spectrophotometric analysis
Format: physicochemical
Details: not given
How it was run: (§1)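 Compound (0.02-2 mM) incubated with CuSO4 (120 µM) for 10 min at rt, in 10 mM hexamine/HCl with 10 mM KCl (pH 5.0), or in buffer/MeOH 75:25 for poorly soluble compounds. Murexide added, 1 min more. The A485/A520 ratio gives free Cu2+ from a CuSO4 calibration curve (0-125 µM). % chelation is taken by difference from the no-compound control; triplicates.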

Activity | Compound
53.23% | Cl.Cl.NCC(N)CCC(=O)N1CCN(C(=O)CCn2cccc(O)c2=O)CC1 (stereo not drawn)
66.7% | Cc1c(O)c(=O)ccn1CCCNC(=O)CCC(N)CN.Cl.Cl (stereo not drawn)

Species on record: Rattus norvegicus
Test: Cytotoxicity against rat […] PC12 cells assessed as reduction in cell viability at 10 to 100 uM after 24 hrs by WST8-based CCK8 assay
Format: toxicity
Details: pc-12, 24 h
How it was run: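 PC12 Adh cells (rat pheochromocytoma-derived) grown in F-12K with 2.5% FBS, 15% horse serum and pen/strep at 37 °C, 5% CO2. Seeded at 5×10^3 cells/well; treated at 80% confluency with 10 or 100 µM for 24 h. 10% DMSO served as positive cytotoxicity control. CCK-8 added for 1 h at 37 °C, absorbance read at 450 nm. Viability given as % of untreated cells; at least three experiments in triplicate.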

Compound | Activity
Cl.Cl.NCC(N)CCC(=O)N1CCN(C(=O)CCn2cccc(O)c2=O)CC1 (stereo not drawn) | Non-Toxic
Cc1c(O)c(=O)ccn1CCCNC(=O)CCC(N)CN.Cl.Cl (stereo not drawn) | Non-Toxic

System: not listed separately
Test: Reactive carbonyl species trapping activity of compound assessed as MGO adduct formation at 10 mM preincubated for 24 hrs with MGO measured after 0.25 hrs by LCMS analysis
Format: physicochemical
Details: 10000 µM

Activity | Compound
97% | Cl.Cl.NCC(N)CCC(=O)N1CCN(C(=O)CCn2cccc(O)c2=O)CC1 (stereo not drawn)
95% | Cc1c(O)c(=O)ccn1CCCNC(=O)CCC(N)CN.Cl.Cl (stereo not drawn)

System: not listed separately
Test: Reactive carbonyl species trapping activity of compound assessed as MGO adduct formation at 10 mM preincubated for 24 hrs with MGO measured after 0.5 hrs by LCMS analysis
Format: physicochemical
Details: 10000 µM

Activity | Compound
97% | Cl.Cl.NCC(N)CCC(=O)N1CCN(C(=O)CCn2cccc(O)c2=O)CC1 (stereo not drawn)
98% | Cc1c(O)c(=O)ccn1CCCNC(=O)CCC(N)CN.Cl.Cl (stereo not drawn)

System: not listed separately
Test: Reactive carbonyl species trapping activity of compound assessed as MGO adduct formation at 10 mM preincubated for 24 hrs with MGO measured after 1 hr by LCMS analysis
Format: physicochemical
Details: 10000 µM

Activity | Compound
98% | Cl.Cl.NCC(N)CCC(=O)N1CCN(C(=O)CCn2cccc(O)c2=O)CC1 (stereo not drawn)
100% | Cc1c(O)c(=O)ccn1CCCNC(=O)CCC(N)CN.Cl.Cl (stereo not drawn)

System: not listed separately
Test: Reactive carbonyl species trapping activity of compound assessed as MGO adduct formation at 10 mM preincubated for 24 hrs with MGO measured after 5 hrs by LCMS analysis
Format: physicochemical
Details: 10000 µM

Activity | Compound
99% | Cl.Cl.NCC(N)CCC(=O)N1CCN(C(=O)CCn2cccc(O)c2=O)CC1 (stereo not drawn)
100% | Cc1c(O)c(=O)ccn1CCCNC(=O)CCC(N)CN.Cl.Cl (stereo not drawn)

System: not listed separately
Test: Reactive carbonyl species trapping activity of compound assessed as MDA adduct formation at 10 mM preincubated for 24 hrs with MDA measured after 0.25 hrs by LCMS analysis
Format: physicochemical
Details: 10000 µM

Activity | Compound
74% | Cl.Cl.NCC(N)CCC(=O)N1CCN(C(=O)CCn2cccc(O)c2=O)CC1 (stereo not drawn)
76% | Cc1c(O)c(=O)ccn1CCCNC(=O)CCC(N)CN.Cl.Cl (stereo not drawn)

System: not listed separately
Test: Reactive carbonyl species trapping activity of compound assessed as MDA adduct formation at 10 mM preincubated for 24 hrs with MDA measured after 0.5 hrs by LCMS analysis
Format: physicochemical
Details: 10000 µM

Activity | Compound
76% | Cl.Cl.NCC(N)CCC(=O)N1CCN(C(=O)CCn2cccc(O)c2=O)CC1 (stereo not drawn)
82% | Cc1c(O)c(=O)ccn1CCCNC(=O)CCC(N)CN.Cl.Cl (stereo not drawn)

System: not listed separately
Test: Reactive carbonyl species trapping activity of compound assessed as MDA adduct formation at 10 mM preincubated for 24 hrs with MDA measured after 5 hrs by LCMS analysis
Format: physicochemical
Details: 10000 µM

Activity | Compound
85% | Cl.Cl.NCC(N)CCC(=O)N1CCN(C(=O)CCn2cccc(O)c2=O)CC1 (stereo not drawn)
95% | Cc1c(O)c(=O)ccn1CCCNC(=O)CCC(N)CN.Cl.Cl (stereo not drawn)

System: not listed separately
Test: Reactive carbonyl species trapping activity of compound assessed as MDA adduct formation at 10 mM preincubated for 24 hrs with MDA measured after 24 hrs by LCMS analysis
Format: physicochemical
Details: 10000 µM

Activity | Compound
84% | Cl.Cl.NCC(N)CCC(=O)N1CCN(C(=O)CCn2cccc(O)c2=O)CC1 (stereo not drawn)
99% | Cc1c(O)c(=O)ccn1CCCNC(=O)CCC(N)CN.Cl.Cl (stereo not drawn)

System: not listed separately
Test: Metal chelating activity of compound assessed as compound-Cu2+ complex formation at 0.02 mM after 10 mins in presence of CuSO4.5H2O by complexometric indicator murexide based UV-Vis spectrophotometric analysis
Format: physicochemical
Details: 20 µM
How it was run: as §1

Activity | Compound
11.76% | Cl.Cl.NCC(N)CCC(=O)N1CCN(C(=O)CCn2cccc(O)c2=O)CC1 (stereo not drawn)
11.03% | Cc1c(O)c(=O)ccn1CCCNC(=O)CCC(N)CN.Cl.Cl (stereo not drawn)

System: not listed separately
Test: Metal chelating activity of compound assessed as compound-Cu2+ complex formation at 0.05 mM after 10 mins in presence of CuSO4.5H2O by complexometric indicator murexide based UV-Vis spectrophotometric analysis
Format: physicochemical
Details: 50 µM
How it was run: as §1

Activity | Compound
23.88% | Cl.Cl.NCC(N)CCC(=O)N1CCN(C(=O)CCn2cccc(O)c2=O)CC1 (stereo not drawn)
24.69% | Cc1c(O)c(=O)ccn1CCCNC(=O)CCC(N)CN.Cl.Cl (stereo not drawn)

System: not listed separately
Test: Metal chelating activity of compound assessed as compound-Cu2+ complex formation at 0.08 mM after 10 mins in presence of CuSO4.5H2O by complexometric indicator murexide based UV-Vis spectrophotometric analysis
Format: physicochemical
Details: 80 µM
How it was run: as §1

Activity | Compound
31.08% | Cl.Cl.NCC(N)CCC(=O)N1CCN(C(=O)CCn2cccc(O)c2=O)CC1 (stereo not drawn)
35.1% | Cc1c(O)c(=O)ccn1CCCNC(=O)CCC(N)CN.Cl.Cl (stereo not drawn)

System: not listed separately
Test: Metal chelating activity of compound assessed as compound-Cu2+ complex formation at 0.1 mM after 10 mins in presence of CuSO4.5H2O by complexometric indicator murexide based UV-Vis spectrophotometric analysis
Format: physicochemical
Details: 100 µM
How it was run: as §1

Activity | Compound
36.03% | Cl.Cl.NCC(N)CCC(=O)N1CCN(C(=O)CCn2cccc(O)c2=O)CC1 (stereo not drawn)
40.91% | Cc1c(O)c(=O)ccn1CCCNC(=O)CCC(N)CN.Cl.Cl (stereo not drawn)

System: not listed separately
Test: Metal chelating activity of compound assessed as compound-Cu2+ complex formation at 0.5 mM after 10 mins in presence of CuSO4.5H2O by complexometric indicator murexide based UV-Vis spectrophotometric analysis
Format: physicochemical
Details: 500 µM
How it was run: as §1

Activity | Compound
71.58% | Cl.Cl.NCC(N)CCC(=O)N1CCN(C(=O)CCn2cccc(O)c2=O)CC1 (stereo not drawn)
88.46% | Cc1c(O)c(=O)ccn1CCCNC(=O)CCC(N)CN.Cl.Cl (stereo not drawn)

System: not listed separately
Test: Metal chelating activity of compound assessed as compound-Cu2+ complex formation at 1 mM after 10 mins in presence of CuSO4.5H2O by complexometric indicator murexide based UV-Vis spectrophotometric analysis
Format: physicochemical
Details: 1000 µM
How it was run: as §1

Activity | Compound
74.59% | Cl.Cl.NCC(N)CCC(=O)N1CCN(C(=O)CCn2cccc(O)c2=O)CC1 (stereo not drawn)
93.45% | Cc1c(O)c(=O)ccn1CCCNC(=O)CCC(N)CN.Cl.Cl (stereo not drawn)

System: not listed separately
Test: Metal chelating activity of compound assessed as compound-Cu2+ complex formation at 2 mM after 10 mins in presence of CuSO4.5H2O by complexometric indicator murexide based UV-Vis spectrophotometric analysis
Format: physicochemical
Details: 2000 µM
How it was run: as §1

Activity | Compound
76.53% | Cl.Cl.NCC(N)CCC(=O)N1CCN(C(=O)CCn2cccc(O)c2=O)CC1 (stereo not drawn)
95.45% | Cc1c(O)c(=O)ccn1CCCNC(=O)CCC(N)CN.Cl.Cl (stereo not drawn)

System: not listed separately
Test: Reactive carbonyl species trapping activity of compound assessed as MDA adduct formation at 10 mM preincubated for 24 hrs measured after 15 mins by LCMS analysis
Format: physicochemical
Details: 0.25 h, 10000 µM

Activity | Compound
76% | Cc1c(O)c(=O)ccn1CCCNC(=O)CCC(N)CN.Cl.Cl (stereo not drawn)

— ChEMBL document CHEMBL3865830, “Multifunctional diamine AGE/ALE inhibitors with potential therapeutical properties against Alzheimer's disease” (Eur J Med Chem, 2016)
